Laboratory results from article PMC6133078 (European Journal of Drug Metabolism and Pharmacokinetics, 2018).
Structures can show the parent of a compound that is named as a salt.

Columns and labels:
xenograft = xenograft mice model; preliminary studies; cited from earlier work
[1] = test system: several cancer cell lines, such as lung, breast, ovarian, colon, prostate cancer, leukemia, lymphoma and osteosarcoma; conditions: according to the data in vitro; cited from earlier work
[2] = Stability tests of puquitinib in human plasma QC samples; assay type: physicochemical; conditions: in words
How it was run: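 Plasma QC samples (3.00, 250.00, 400.00 ng/mL) were tested three ways: extracted samples at room temperature for about 72 h; three freeze (−80 °C) and thaw (room temperature) cycles within a month, analysed in triplicate; and storage at −80 °C for 1 month. Quantified by HPLC–MS/MS against same-day calibration; accuracy given as RE%.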

stability during short-term, freeze and thaw and long-term tests [2]: good stability
SMILES: c1cnc2ccc(Nc3nc(NC4CC4)c4nc[nH]c4n3)cc2c1 [puquitinib, Puquitinib mesylate]
antitumor efficacy (xenograft): clear antitumor efficacy
IC50 [1]: 0.5 to 2 µM
